From ChEMBL document CHEMBL1126018, “Syntheses and 5-HT2 antagonist activity of bicyclic 1,2,4-triazol-3(2H)-one and 1,3,5-triazine-2,4(3H)-dione derivatives” (J Med Chem, 1992)

Assays:
[1] = target: T1, Adrenergic receptor alpha-1 (Rattus norvegicus, UniProt P15823+P23944+P43140); assay: In vitro antagonistic activity tested against the contraction induced by phenylephrine through Alpha-1 adrenergic receptor in rat thoracic aortic strips; assay type: functional
T1 sequence (P15823 whole entry): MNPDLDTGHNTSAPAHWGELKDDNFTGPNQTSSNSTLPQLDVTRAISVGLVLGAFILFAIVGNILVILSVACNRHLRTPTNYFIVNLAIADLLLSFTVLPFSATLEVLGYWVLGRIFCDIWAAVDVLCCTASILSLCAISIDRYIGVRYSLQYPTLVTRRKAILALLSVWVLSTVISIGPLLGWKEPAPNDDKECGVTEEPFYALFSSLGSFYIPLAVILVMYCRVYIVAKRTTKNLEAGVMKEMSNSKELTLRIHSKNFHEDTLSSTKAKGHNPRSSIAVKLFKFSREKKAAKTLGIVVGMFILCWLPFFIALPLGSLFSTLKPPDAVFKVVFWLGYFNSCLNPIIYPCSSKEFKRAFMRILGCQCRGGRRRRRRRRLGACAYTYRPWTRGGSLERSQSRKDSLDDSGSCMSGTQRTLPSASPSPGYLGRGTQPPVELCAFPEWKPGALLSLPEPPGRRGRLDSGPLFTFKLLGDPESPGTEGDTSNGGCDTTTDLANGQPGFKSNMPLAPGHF
T1 sequence (P23944 whole entry): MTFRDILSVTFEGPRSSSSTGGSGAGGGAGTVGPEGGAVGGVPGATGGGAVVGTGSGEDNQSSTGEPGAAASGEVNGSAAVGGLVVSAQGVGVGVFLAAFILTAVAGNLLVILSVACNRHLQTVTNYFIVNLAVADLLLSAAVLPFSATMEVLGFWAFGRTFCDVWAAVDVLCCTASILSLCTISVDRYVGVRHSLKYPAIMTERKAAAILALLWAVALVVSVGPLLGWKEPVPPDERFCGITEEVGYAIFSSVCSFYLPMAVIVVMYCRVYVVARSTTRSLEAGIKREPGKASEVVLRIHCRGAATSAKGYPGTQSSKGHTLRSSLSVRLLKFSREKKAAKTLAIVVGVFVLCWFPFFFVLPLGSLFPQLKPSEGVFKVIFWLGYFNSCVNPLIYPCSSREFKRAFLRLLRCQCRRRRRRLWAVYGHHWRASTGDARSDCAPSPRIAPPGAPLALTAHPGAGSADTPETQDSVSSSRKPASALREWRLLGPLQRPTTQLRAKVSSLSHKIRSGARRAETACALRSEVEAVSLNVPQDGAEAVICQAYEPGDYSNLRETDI
T1 sequence (P43140 whole entry): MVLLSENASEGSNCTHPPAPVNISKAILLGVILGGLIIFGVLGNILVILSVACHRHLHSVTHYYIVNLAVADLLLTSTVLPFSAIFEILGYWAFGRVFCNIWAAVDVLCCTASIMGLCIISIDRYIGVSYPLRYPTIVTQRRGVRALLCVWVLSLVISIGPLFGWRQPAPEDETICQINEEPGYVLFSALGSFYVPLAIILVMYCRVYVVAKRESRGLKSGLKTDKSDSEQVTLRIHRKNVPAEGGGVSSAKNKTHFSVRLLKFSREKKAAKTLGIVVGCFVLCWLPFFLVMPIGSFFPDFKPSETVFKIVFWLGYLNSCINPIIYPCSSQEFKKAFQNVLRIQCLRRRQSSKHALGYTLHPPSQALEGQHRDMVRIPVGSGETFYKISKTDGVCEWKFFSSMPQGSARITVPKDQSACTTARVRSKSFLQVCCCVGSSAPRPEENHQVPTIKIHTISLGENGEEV
Outline: (§1)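 Rat thoracic aortic strips, isometric tension; equilibrated 120 min, primed with 60 mM KCl. Cumulative phenylephrine (0.01-10 μM) curve, wash, 1 h later second cumulative curve with test drug present. pA2 from the concentration-response curves where blockade is competitive (otherwise noncompetitive); single determination.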

[2] = target: Serotonin 2 (5-HT2) receptor (Rattus norvegicus, UniProt P30994+P08909+P14842); assay: In vitro antagonistic activity tested against the contraction induced by 5-HT through 5-hydroxytryptamine 2 receptor in rat thoracic aortic strips; assay type: functional
[3] = target: T2, Adrenergic receptor alpha-1 (Rattus norvegicus) (UniProt P15823+P23944+P43140); assay: In vivo inhibitory activity in rats against elevation of blood pressure caused by phenylephrine (30 ug/kg, iv) through Alpha-1 adrenergic receptor, after 1 hr oral administration at dose of 10 mg/kg; assay type: functional, organism-based; parameters: dose 10 mg/kg
Outline: (§2)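 Male SD rats under urethane (1 g/kg ip) and alpha-chloralose (80 mg/kg ip). Blood pressure recorded via carotid catheter and transducer, iv dosing via venous catheter. After oral drug or vehicle, phenylephrine 30 μg/kg iv. The pressor rise was expressed as % inhibition, mean ± SEM.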

[4] = target: T3, Serotonin 2 (5-HT2) receptor (Rattus norvegicus) (UniProt P30994+P08909+P14842); assay: In vivo inhibitory activity of 10 mg/kg compound in rats against elevation of BP caused by 5-HT (300 ug/kg, iv) through 5-hydroxytryptamine 2 receptor 1 hr after oral administration; assay type: functional, organism-based; parameters: dose 10 mg/kg
T3 sequence (P08909 whole entry, looked up): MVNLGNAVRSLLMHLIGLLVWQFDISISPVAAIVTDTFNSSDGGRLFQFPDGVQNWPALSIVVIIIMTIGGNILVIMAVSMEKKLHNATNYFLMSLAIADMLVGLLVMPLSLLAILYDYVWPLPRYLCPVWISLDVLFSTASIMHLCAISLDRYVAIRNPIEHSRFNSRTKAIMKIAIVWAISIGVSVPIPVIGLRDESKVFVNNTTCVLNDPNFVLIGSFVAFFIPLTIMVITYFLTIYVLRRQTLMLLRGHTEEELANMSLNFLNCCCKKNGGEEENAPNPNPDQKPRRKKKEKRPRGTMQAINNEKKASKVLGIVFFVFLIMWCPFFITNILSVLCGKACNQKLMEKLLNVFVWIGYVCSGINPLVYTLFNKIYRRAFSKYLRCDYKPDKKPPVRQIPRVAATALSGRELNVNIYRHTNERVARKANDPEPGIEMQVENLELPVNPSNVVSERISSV
T3 sequence (P14842 whole entry, looked up): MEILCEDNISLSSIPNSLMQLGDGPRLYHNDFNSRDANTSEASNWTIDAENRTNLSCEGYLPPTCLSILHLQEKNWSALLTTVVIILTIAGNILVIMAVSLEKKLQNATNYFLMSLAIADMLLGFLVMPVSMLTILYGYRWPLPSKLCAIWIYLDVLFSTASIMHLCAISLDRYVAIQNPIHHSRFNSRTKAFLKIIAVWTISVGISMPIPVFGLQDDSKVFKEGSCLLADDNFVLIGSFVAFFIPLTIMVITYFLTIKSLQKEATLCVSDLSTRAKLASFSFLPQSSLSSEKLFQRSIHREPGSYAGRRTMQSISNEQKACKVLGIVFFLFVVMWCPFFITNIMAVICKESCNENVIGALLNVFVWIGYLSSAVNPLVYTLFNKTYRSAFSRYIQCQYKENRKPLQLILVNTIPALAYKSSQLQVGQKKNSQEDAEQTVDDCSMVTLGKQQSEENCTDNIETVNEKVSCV
T3 sequence (P30994 whole entry, looked up): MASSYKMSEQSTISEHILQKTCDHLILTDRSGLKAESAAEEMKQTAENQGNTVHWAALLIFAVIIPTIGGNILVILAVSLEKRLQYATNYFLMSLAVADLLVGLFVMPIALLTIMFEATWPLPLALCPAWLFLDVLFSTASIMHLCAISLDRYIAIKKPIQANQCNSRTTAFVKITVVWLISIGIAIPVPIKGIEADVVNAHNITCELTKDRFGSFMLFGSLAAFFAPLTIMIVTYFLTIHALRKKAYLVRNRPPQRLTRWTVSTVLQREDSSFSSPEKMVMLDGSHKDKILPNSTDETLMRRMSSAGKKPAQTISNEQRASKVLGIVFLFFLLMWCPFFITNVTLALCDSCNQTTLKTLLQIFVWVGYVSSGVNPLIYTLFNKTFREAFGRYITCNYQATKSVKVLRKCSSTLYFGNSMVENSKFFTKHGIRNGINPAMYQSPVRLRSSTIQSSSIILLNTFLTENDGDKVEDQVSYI
Outline: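 Male SD rats anesthetized with urethane (1 g/kg ip) plus alpha-chloralose (80 mg/kg ip). Carotid arterial catheter to a pressure transducer, venous catheter for injection. After oral drug or vehicle, 5-HT 300 μg/kg iv. The pressor phase following the brief hypotensive phase was measured and expressed as % inhibition, mean ± SEM.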

[5] = target: T2, Adrenergic receptor alpha-1 (Rattus norvegicus); assay: In vivo inhibitory activity in rats against elevation of blood pressure caused by phenylephrine (30 ug/kg, iv) through alpha-1 receptor after 1 hr of oral administration at the dose of 10 mg/kg; assay type: functional, organism-based; parameters: dose 10 mg/kg; outline: as §2
[6] = target: T1, Adrenergic receptor alpha-1; assay: In vitro antagonistic activity against the contraction induced by phenylephrine through alpha-1 receptor in rat thoracic aortic strips; assay type: functional; outline: as §1
[7] = target: T3, Serotonin 2 (5-HT2) receptor (Rattus norvegicus); assay: In vitro antagonistic activity against the contraction induced by 5-HT through 5-hydroxytryptamine 2 receptor in rat thoracic aortic strips; NC=non competitive antagonism; assay type: functional; settings: filed as antagonist
Outline: as §1, with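 “5-HT (0.1-100” for “phenylephrine (0.01-10”, “cumulative 5-HT” for “cumulative”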

[8] = target: T2, Adrenergic receptor alpha-1 (Rattus norvegicus); assay: In vitro antagonistic activity against the contraction induced by phenylephrine through Alpha-1 adrenergic receptor in rat thoracic aortic strips; NC = non-competitive inhibition; assay type: functional; outline: as §1

| SMILES | pA2 [1] | pA2 [2] | inhibition [4] [%] | pA2 [6] | pA2 [7] | pA2 [8] | inhibition [3] [%] | inhibition [5] [%] |
| --- | --- | --- | --- | --- | --- | --- | --- | --- |
| O=C(c1ccc(F)cc1)C1(O)CCN(CCn2c(=O)nc3n(c2=O)CCCC3)CC1 | 7.2 | 6.7 | 83 | – | – | – | 20 | – |
| COc1ccc(C(=C2CCN(CCn3nc4n(c3=O)CCCC4)CC2)c2ccc(OC)cc2)cc1 | – | 6.8 | 41 | 7.2 | – | – | – | 4 |
| O=C(c1ccc(F)cc1)C1(O)CCN(CCn2nc3n(c2=O)CCCC3)CC1 | 7 | 6.8 | 85 | – | – | – | 15 | – |
| O=C(c1ccc(F)cc1)C1CCN(CCCn2nc3n(c2=O)CCCC3)CC1 | 7.8 | 7.7 | – | – | – | – | – | – |
| O=c1nc2n(c(=O)n1CCN1CCC(=C(c3ccc(F)cc3)c3ccc(F)cc3)CC1)CCCC2 | – | 8.3 | 93 | 6.8 | – | – | – | 12 |
| O=c1n(CCN2CCC(=C(c3ccc(F)cc3)c3ccc(F)cc3)CC2)nc2n1CCCCC2 | – | 8.5 | 90 | 7 | – | – | – | 3 |
| O=C(c1ccc(F)cc1)C1CCN(CCn2c(=O)nc3n(c2=O)CCCCC3)CC1 | 6.9 | 7.8 | 78 | – | – | – | 15 | – |
| O=C(c1ccc(F)cc1)C1CCN(CCCn2nc3n(c2=O)CCCCC3)CC1 | – | – | – | – | Non-competitive antagonist | Non-competitive inhibition | – | – |
| N#CC(=C1CCN(CCn2nc3n(c2=O)CCCC3)CC1)c1ccc(F)cc1 | 6.3 | 6.7 | 32 | – | – | – | 2 | – |
| O=C(c1ccc(F)cc1)C1CCN(CCCn2c(=O)nc3n(c2=O)CCCC3)CC1 | 7.3 | 6.5 | 78 | – | – | – | 53 | – |
| O=C(c1ccc(F)cc1)C1CCN(CCn2nc3n(c2=O)CCC3)CC1 | 6.4 | 6.8 | 65 | – | – | – | 36 | – |
| O=c1n(CCN2CCC(=C(c3ccccc3)c3ccc(F)cc3)CC2)nc2n1CCCCC2 | 6.4 | 7.3 | 84 | – | – | – | 7 | – |
| O=C(c1ccc(F)cc1)C1(c2ccc(F)cc2)CCN(CCn2nc3n(c2=O)CCCC3)CC1 | < 6 | 6 | 11 | – | – | – | 6 | – |
| O=c1nc2sccn2c(=O)n1CCN1CCC(=C(c2ccc(F)cc2)c2ccc(F)cc2)CC1 | < 6 | 7.1 | 93 | – | – | – | 20 | – |
| O=C(c1ccc(F)cc1)C1CCN(CCn2c(=O)nc3n(c2=O)CCC3)CC1 | 7.1 | 7.3 | 67 | – | – | – | 23 | – |
| O=c1n(CCN2CCC(=C(c3ccc(F)cc3)c3ccc(F)cc3)CC2)nc2n1CCOC2 | 6.6 | 7.2 | 60 | – | – | – | 10 | – |
| O=c1n(CCN2CCC(=C(c3ccccc3)c3ccccc3)CC2)nc2n1CCCCC2 | < 6 | 7 | 42 | – | – | – | 3 | – |
| O=C(c1ccc(F)cc1)C1CCN(CCn2nc3n(c2=O)CCCC3)CC1 | < 6 | 7.4 | 91 | – | – | – | 32 | – |
| O=c1n(CCN2CCC(=C(c3ccc(F)cc3)c3ccc(F)cc3)CC2)nc2n1CCC2 | – | 7.1 | 74 | 6.9 | – | – | – | 6 |

Second part, led by results:

| pA2 [1] | pA2 [2] | inhibition [4] [%] | pA2 [6] | pA2 [7] | pA2 [8] | SMILES | inhibition [3] [%] | inhibition [5] [%] |
| --- | --- | --- | --- | --- | --- | --- | --- | --- |
| 7.5 | 8.1 | – | – | – | – | O=C(c1ccc(F)cc1)C1CCN(CCn2c(=O)nc3ccccn3c2=O)CC1 | – | – |
| – | – | – | – | Non-competitive antagonist | Non-competitive inhibition | O=C(c1ccc(F)cc1)C1CCN(CCn2nc3n(c2=O)CCCCC3)CC1 | – | – |
| – | 8.3 | 83 | 6.8 | – | – | O=c1nc2n(c(=O)n1CCN1CCC(=C(c3ccc(F)cc3)c3ccc(F)cc3)CC1)CCC2 | 8 | – |
| 6.3 | 7.4 | 62 | – | – | – | O=C(c1ccc(F)cc1)C1CCN(CCn2nc3n(c2=O)CCOC3)CC1 | 36 | – |
| 7.6 | 7.3 | 72 | – | – | – | O=C(c1ccc(F)cc1)C1(O)CCN(CCCn2nc3n(c2=O)CCCCC3)CC1 | – | – |
| – | 7.9 | 79 | – | – | Non-competitive inhibition | O=C(c1ccc(F)cc1)C1CCN(CCn2c(=O)nc3sccn3c2=O)CC1 | 50 | – |
| 7.8 | – | 89 | – | – | – | O=c1n(CCN2CCC(=C(c3ccc(F)cc3)c3ccc(F)cc3)CC2)nc2n1CCCO2 | 16 | – |
| 6.8 | 6.8 | 90 | – | – | – | O=C(c1ccc(F)cc1)C1CCN(CCn2nc3n(c2=O)CCCC3)CC1c1ccc(F)cc1 (configuration not stated) | 15 | – |
| 7.5 | 7.8 | 67 | – | – | – | O=c1n(CCN2CCC(=C(c3ccc(F)cc3)c3ccc(F)cc3)CC2)nc2n1CCSC2 | 4 | – |
